Results taken from paper PMC6138487 (British Journal of Clinical Pharmacology, 2018).
Marks after values point to notes of the source that are not given here.

What was measured:
[1] = Pharmacokinetics of elobixibat; type: in vivo, human; conditions: for AUC(0–t), back transformed LSM ratio breakfast/no breakfast / Cmax, back transformed LSM ratio breakfast/no breakfast: linear mixed effect model; for fe144h / Ae144h: urine 0-144 h; for fe144h: arithmetic mean; for Ae144h: geometric mean (CV)
Procedure, shortened: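 Single oral dose, 2.5–20 mg, with or without breakfast, in crossover. Plasma was drawn predose and at 0.5–12 h on Days –1, 1, 7 and 8, plus daily. Urine was collected daily except Day 7. Analyte was measured by LC–MS/MS (LLOQ 10.0 pg ml–1). Noncompartmental analysis with linear trapezoidal AUC. Dose proportionality (no-breakfast regimen) was assessed by power model or ANOVA on log values. Food effect: mixed model, back-transformed LSM ratios.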

[2] = test system: patients with chronic constipation; assay: Adverse events, S-test; type: in vivo, human
Procedure, shortened: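 Crossover study with patients randomized 5:1 to test compound (2.5–20 mg) or placebo. Single oral dose on Day 1, taken 15 min before breakfast or without breakfast, then 6-day washout. The alternative regimen was given on Day 8, followed by 5-day observation. Inpatient Day –2 to Day 14. AE type, severity and incidence recorded with vital signs, ECG and laboratory tests. Dose trend by Cochran–Armitage test.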

[3] = single dose 2.5 mg, before breakfast
[4] = single dose 2.5 mg, no breakfast
[5] = single dose 5 mg, before breakfast
[6] = single dose 10 mg, before breakfast
[7] = single dose 10 mg, no breakfast
[8] = single dose 15 mg, before breakfast
[9] = single dose 15 mg, no breakfast
[10] = single dose 20 mg, before breakfast
[11] = single dose 20 mg, no breakfast
[12] = single dose 2.5 mg, before breakfast (group n=10)
[13] = single dose 2.5 mg, no breakfast (group n=10)
[14] = single dose 5 mg, before breakfast (group n=10)
[15] = single dose 5 mg, no breakfast (group n=10)
[16] = single dose 10 mg, before breakfast (group n=10)
[17] = single dose 10 mg, no breakfast (group n=10)
[18] = single dose 15 mg, before breakfast (group n=10)
[19] = single dose 15 mg, no breakfast (group n=10)
[20] = single dose 20 mg, before breakfast (group n=10)
[21] = single dose 20 mg, no breakfast (group n=9)

CCCCC1(CCCC)CN(c2ccccc2)c2cc(SC)c(OCC(=O)N[C@@H](C(=O)NCC(=O)O)c3ccccc3)cc2S(=O)(=O)C1 [elobixibat]
plasma elobixibat concentration, range ([1]; 2.5-20 mg): picomolar range | quantity of drug excreted in the urine ([1]; all dosing levels, both regimens): less than 0.01% | slope of the regression line (power model) for Ae144h ([1]; no‐breakfast regimen, 2.5-20 mg, dose proportionality): 0.9321 | fraction of dose excreted in urine (fe) up to 144 h ([1]; no‐breakfast regimen, all dosing groups (2.5-20 mg)): < 0.01% | t1/2 versus dose ([1]; no‐breakfast regimen, P < 0.001, said to be apparent (LLOQ)): prolonged dose‐dependently | AUC(0–t), back transformed LSM ratio breakfast/no breakfast ([1]; single dose 2.5 mg): 0.1368 | Cmax, back transformed LSM ratio breakfast/no breakfast ([1]; single dose 2.5 mg): 0.2448 | AUC(0–t), back transformed LSM ratio breakfast/no breakfast ([1]; single dose 5 mg): 0.2318 | Cmax, back transformed LSM ratio breakfast/no breakfast ([1]; single dose 5 mg): 0.2922 | AUC(0–t), back transformed LSM ratio breakfast/no breakfast ([1]; single dose 10 mg): 0.1989 | Cmax, back transformed LSM ratio breakfast/no breakfast ([1]; single dose 10 mg): 0.2531 | AUC(0–t), back transformed LSM ratio breakfast/no breakfast ([1]; single dose 15 mg): 0.1884 | Cmax, back transformed LSM ratio breakfast/no breakfast ([1]; single dose 15 mg): 0.2085 | AUC(0–t), back transformed LSM ratio breakfast/no breakfast ([1]; single dose 20 mg): 0.2275 | Cmax, back transformed LSM ratio breakfast/no breakfast ([1]; single dose 20 mg): 0.2240 | fe144h [1, 3]: 0.0008 ^a % | Ae144h [1, 3]: 24.30 (72.9) ^a ng | fe144h [1, 4]: 0.0098% | Ae144h [1, 4]: 213.28 (59.5) ng | fe144h [1, 5]: 0.0021% | Ae144h [1, 5]: 107.50 (63.4) ng | fe144h ([1]; single dose 5 mg, no breakfast): 0.0077% | Ae144h ([1]; single dose 5 mg, no breakfast): 306.59 (38.8) ng | fe144h [1, 6]: 0.0016% | Ae144h [1, 6]: 139.38 (49.9) ng | fe144h [1, 7]: 0.0070% | Ae144h [1, 7]: 598.14 (67.8) ng | fe144h [1, 8]: 0.0013 ^a % | Ae144h [1, 8]: 188.43 (37.2) ^a ng | fe144h [1, 9]: 0.0070 ^a % | Ae144h [1, 9]: 873.09 (68.4) ^a ng | fe144h [1, 10]: 0.0021 ^a % | Ae144h [1, 10]: 384.85 (55.6) ^a ng | fe144h [1, 11]: 0.0088% | Ae144h [1, 11]: 1623.23 (41.5) ng | AEs associated with gastrointestinal disorders, % of patients [2, 12]: (40.0) % | AEs associated with gastrointestinal disorders, n of patients [2, 12]: 4 | Any AEs, % of patients [2, 12]: (40.0) % | Any AEs, n of patients [2, 12]: 4 | abdominal distention, % of patients [2, 12]: (20.0) % | abdominal distention, n of patients [2, 12]: 2 | abdominal pain lower, % of patients [2, 12]: (20.0) % | abdominal pain lower, n of patients [2, 12]: 2 | diarrhoea, n of patients [2, 12]: 0 | AEs associated with gastrointestinal disorders, % of patients [2, 13]: (20.0) % | AEs associated with gastrointestinal disorders, n of patients [2, 13]: 2 | Any AEs, % of patients [2, 13]: (40.0) % | Any AEs, n of patients [2, 13]: 4 | abdominal distention, n of patients [2, 13]: 0 | abdominal pain lower, % of patients [2, 13]: (10.0) % | abdominal pain lower, n of patients [2, 13]: 1 | diarrhoea, n of patients [2, 13]: 0 | AEs associated with gastrointestinal disorders, % of patients [2, 14]: (80.0) % | AEs associated with gastrointestinal disorders, n of patients [2, 14]: 8 | Any AEs, % of patients [2, 14]: (80.0) % | Any AEs, n of patients [2, 14]: 8 | abdominal distention, n of patients [2, 14]: 0 | abdominal pain lower, % of patients [2, 14]: (40.0) % | abdominal pain lower, n of patients [2, 14]: 4 | diarrhoea, % of patients [2, 14]: (40.0) % | diarrhoea, n of patients [2, 14]: 4 | AEs associated with gastrointestinal disorders, % of patients [2, 15]: (50.0) % | AEs associated with gastrointestinal disorders, n of patients [2, 15]: 5 | Any AEs, % of patients [2, 15]: (50.0) % | Any AEs, n of patients [2, 15]: 5 | abdominal distention, % of patients [2, 15]: (20.0) % | abdominal distention, n of patients [2, 15]: 2 | abdominal pain lower, % of patients [2, 15]: (20.0) % | abdominal pain lower, n of patients [2, 15]: 2 | diarrhoea, % of patients [2, 15]: (30.0) % | diarrhoea, n of patients [2, 15]: 3 | AEs associated with gastrointestinal disorders, % of patients [2, 16]: (10.0) % | AEs associated with gastrointestinal disorders, n of patients [2, 16]: 1 | Any AEs, % of patients [2, 16]: (20.0) % | Any AEs, n of patients [2, 16]: 2 | abdominal distention, n of patients [2, 16]: 0 | abdominal pain lower, % of patients [2, 16]: (10.0) % | abdominal pain lower, n of patients [2, 16]: 1 | diarrhoea, n of patients [2, 16]: 0 | AEs associated with gastrointestinal disorders, % of patients [2, 17]: (10.0) % | AEs associated with gastrointestinal disorders, n of patients [2, 17]: 1 | Any AEs, % of patients [2, 17]: (30.0) % | Any AEs, n of patients [2, 17]: 3 | abdominal distention, n of patients [2, 17]: 0 | abdominal pain lower, % of patients [2, 17]: (10.0) % | abdominal pain lower, n of patients [2, 17]: 1 | diarrhoea, n of patients [2, 17]: 0 | AEs associated with gastrointestinal disorders, % of patients [2, 18]: (60.0) % | AEs associated with gastrointestinal disorders, n of patients [2, 18]: 6 | Any AEs, % of patients [2, 18]: (60.0) % | Any AEs, n of patients [2, 18]: 6 | abdominal distention, % of patients [2, 18]: (10.0) % | abdominal distention, n of patients [2, 18]: 1 | abdominal pain lower, % of patients [2, 18]: (10.0) % | abdominal pain lower, n of patients [2, 18]: 1 | diarrhoea, % of patients [2, 18]: (50.0) % | diarrhoea, n of patients [2, 18]: 5 | AEs associated with gastrointestinal disorders, % of patients [2, 19]: (100.0) % | AEs associated with gastrointestinal disorders, n of patients [2, 19]: 10 | Any AEs, % of patients [2, 19]: (100.0) % | Any AEs, n of patients [2, 19]: 10 | abdominal distention, % of patients [2, 19]: (20.0) % | abdominal distention, n of patients [2, 19]: 2 | abdominal pain lower, % of patients [2, 19]: (30.0) % | abdominal pain lower, n of patients [2, 19]: 3 | diarrhoea, % of patients [2, 19]: (70.0) % | diarrhoea, n of patients [2, 19]: 7 | AEs associated with gastrointestinal disorders, % of patients [2, 20]: (30.0) % | AEs associated with gastrointestinal disorders, n of patients [2, 20]: 3 | Any AEs, % of patients [2, 20]: (40.0) % | Any AEs, n of patients [2, 20]: 4 | abdominal distention, % of patients [2, 20]: (20.0) % | abdominal distention, n of patients [2, 20]: 2 | abdominal pain lower, % of patients [2, 20]: (10.0) % | abdominal pain lower, n of patients [2, 20]: 1 | diarrhoea, n of patients [2, 20]: 0 | AEs associated with gastrointestinal disorders, % of patients [2, 21]: (11.1) % | AEs associated with gastrointestinal disorders, n of patients [2, 21]: 1 | Any AEs, % of patients [2, 21]: (44.4) % | Any AEs, n of patients [2, 21]: 4 | abdominal distention, % of patients [2, 21]: (11.1) % | abdominal distention, n of patients [2, 21]: 1 | abdominal pain lower, n of patients [2, 21]: 0 | diarrhoea, n of patients [2, 21]: 0
